Experiments:
[1] = target: Activin receptor type-1 (Homo sapiens) (UniProt Q04771); experiment: Binding affinity to wild-type human ACVR1 (C188 to C509 residues) expressed in bacterial expression system assessed as residual binding level at 1 uM by Kinomescan method relative to control
Summary of the method: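 Single-concentration (1 μM) competition-binding screen run by KINOMEscan against a panel of 468 purified kinases and mutants. The read-out is the relative binding activity of the test compound to each kinase.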

[2] = target: Atypical kinase COQ8B, mitochondrial (Homo sapiens) (UniProt Q96D53); experiment: Binding affinity to wild-type human full length ADCK4 (M1 to S544 residues) expressed in bacterial expression system assessed as residual binding level at 1 uM by Kinomescan method relative to control
Summary of the method: (§1)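 KINOMEscan competition binding against 468 purified kinases/mutants, test compound at 1 µM; residual binding relative to control.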

[3] = target: NUAK family SNF1-like kinase 1 (Homo sapiens) (UniProt O60285); experiment: Binding affinity to wild-type human partial length ARK5 (E25 to I332 residues) expressed in bacterial expression system assessed as residual binding level at 1 uM by Kinomescan method relative to control
Summary of the method: (§2)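 Single-concentration KINOMEscan (DiscoverX) binding screen at 1 μM against a panel of 468 purified kinases and mutants. The read-out is binding relative to control.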

[4] = target: Calcium/calmodulin-dependent protein kinase type 1D (Homo sapiens) (UniProt Q8IU85); experiment: Binding affinity to wild-type human partial length CAMK1D (M1 to K299 residues) expressed in bacterial expression system assessed as residual binding level at 1 uM by Kinomescan method relative to control
Sequence of Calcium/calmodulin-dependent protein kinase type 1D (Homo sapiens) (Q8IU85 whole entry, looked up, the tested form may be a part): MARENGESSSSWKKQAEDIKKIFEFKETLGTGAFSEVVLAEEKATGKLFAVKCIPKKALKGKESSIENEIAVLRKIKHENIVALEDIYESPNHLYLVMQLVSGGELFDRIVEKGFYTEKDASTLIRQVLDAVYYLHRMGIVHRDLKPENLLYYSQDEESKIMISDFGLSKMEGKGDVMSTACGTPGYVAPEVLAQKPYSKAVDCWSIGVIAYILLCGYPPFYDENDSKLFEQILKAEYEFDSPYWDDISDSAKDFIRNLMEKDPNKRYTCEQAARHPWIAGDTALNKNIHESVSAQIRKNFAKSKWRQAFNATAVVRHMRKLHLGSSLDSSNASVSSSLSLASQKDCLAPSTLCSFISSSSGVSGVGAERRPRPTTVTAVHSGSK
Summary of the method: (§3)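 Kinome-wide competition binding screen against a panel of 468 purified kinases/mutants, with the test compound at a single concentration of 1 μM. Read-out is the relative binding activity of each kinase in the presence of compound.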

[5] = target: Calcium/calmodulin-dependent protein kinase type IV (Homo sapiens) (UniProt Q16566); experiment: Binding affinity to wild-type human partial length CAMK4 (A22 to A322 residues) expressed in bacterial expression system assessed as residual binding level at 1 uM by Kinomescan method relative to control
Sequence of Calcium/calmodulin-dependent protein kinase type IV (Homo sapiens) (Q16566 whole entry, the tested form may be a part): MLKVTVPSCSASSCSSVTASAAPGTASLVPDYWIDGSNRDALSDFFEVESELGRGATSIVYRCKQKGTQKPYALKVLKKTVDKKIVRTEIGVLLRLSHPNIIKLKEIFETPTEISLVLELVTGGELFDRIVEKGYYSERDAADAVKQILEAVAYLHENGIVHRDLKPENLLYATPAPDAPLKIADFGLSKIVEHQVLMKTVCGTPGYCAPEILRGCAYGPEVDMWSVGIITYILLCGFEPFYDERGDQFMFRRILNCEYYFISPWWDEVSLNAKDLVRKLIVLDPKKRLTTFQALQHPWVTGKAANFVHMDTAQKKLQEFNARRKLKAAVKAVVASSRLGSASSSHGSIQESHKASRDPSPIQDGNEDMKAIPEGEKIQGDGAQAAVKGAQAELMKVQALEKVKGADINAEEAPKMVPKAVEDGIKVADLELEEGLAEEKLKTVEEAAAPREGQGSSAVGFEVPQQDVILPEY

[6] = target: Death-associated protein kinase 1 (Homo sapiens) (UniProt P53355); experiment: Binding affinity to wild-type human partial length DAPK1 (M1 to F296 residues) expressed in bacterial expression system assessed as residual binding level at 1 uM by Kinomescan method relative to control
[7] = target: Serine/threonine-protein kinase DCLK3 (Homo sapiens) (UniProt Q9C098); experiment: Binding affinity to wild-type human partial length DCAMKL3 (E140 to V628 residues) expressed in bacterial expression system assessed as residual binding level at 1 uM by Kinomescan method relative to control; summary of the method: as §3
Sequence of Serine/threonine-protein kinase DCLK3 (Homo sapiens) (Q9C098 whole entry, the tested form may be a part): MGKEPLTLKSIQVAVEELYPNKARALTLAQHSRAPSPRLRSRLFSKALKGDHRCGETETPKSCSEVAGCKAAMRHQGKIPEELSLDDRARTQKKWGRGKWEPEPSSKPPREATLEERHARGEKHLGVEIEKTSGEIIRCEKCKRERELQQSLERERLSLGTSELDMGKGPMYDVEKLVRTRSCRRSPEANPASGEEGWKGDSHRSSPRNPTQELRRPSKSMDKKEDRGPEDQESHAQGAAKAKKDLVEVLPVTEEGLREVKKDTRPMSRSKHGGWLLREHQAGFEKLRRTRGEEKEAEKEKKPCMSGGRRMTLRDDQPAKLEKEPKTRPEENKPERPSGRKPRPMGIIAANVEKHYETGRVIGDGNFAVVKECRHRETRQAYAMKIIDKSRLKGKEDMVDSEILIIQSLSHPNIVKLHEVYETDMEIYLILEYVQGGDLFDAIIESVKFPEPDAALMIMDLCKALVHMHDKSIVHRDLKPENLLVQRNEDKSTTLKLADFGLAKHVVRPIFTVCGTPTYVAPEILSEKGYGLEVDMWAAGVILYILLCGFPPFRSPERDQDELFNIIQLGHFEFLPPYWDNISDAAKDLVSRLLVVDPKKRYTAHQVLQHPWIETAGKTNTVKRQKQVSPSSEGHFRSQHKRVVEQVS

[8] = target: Ephrin type-A receptor 2 (Homo sapiens) (UniProt P29317); experiment: Binding affinity to wild-type human partial length EPHA2 (T593 to V891 residues) expressed in bacterial expression system assessed as residual binding level at 1 uM by Kinomescan method relative to control
[9] = target: Fibroblast growth factor receptor 2 (Homo sapiens) (UniProt P21802); experiment: Binding affinity to wild-type human partial length FGFR2 (D457 to E769 residues) expressed in bacterial expression system assessed as residual binding level at 1 uM by Kinomescan method relative to control; summary of the method: as §3
[10] = target: Mitogen-activated protein kinase kinase kinase kinase 2 (Homo sapiens) (UniProt Q12851); experiment: Binding affinity to wild-type human partial length MAP4K2 (M1 to G318 residues) expressed in mammalian expression system assessed as residual binding level at 1 uM by Kinomescan method relative to control
[11] = target: Misshapen-like kinase 1 (Homo sapiens) (UniProt Q8N4C8); experiment: Binding affinity to wild-type human partial length MINK (M1 to K312 residues) expressed in mammalian expression system assessed as residual binding level at 1 uM by Kinomescan method relative to control; summary of the method: as §3
Sequence of Misshapen-like kinase 1 (Homo sapiens) (Q8N4C8 whole entry, looked up, the tested form may be a part): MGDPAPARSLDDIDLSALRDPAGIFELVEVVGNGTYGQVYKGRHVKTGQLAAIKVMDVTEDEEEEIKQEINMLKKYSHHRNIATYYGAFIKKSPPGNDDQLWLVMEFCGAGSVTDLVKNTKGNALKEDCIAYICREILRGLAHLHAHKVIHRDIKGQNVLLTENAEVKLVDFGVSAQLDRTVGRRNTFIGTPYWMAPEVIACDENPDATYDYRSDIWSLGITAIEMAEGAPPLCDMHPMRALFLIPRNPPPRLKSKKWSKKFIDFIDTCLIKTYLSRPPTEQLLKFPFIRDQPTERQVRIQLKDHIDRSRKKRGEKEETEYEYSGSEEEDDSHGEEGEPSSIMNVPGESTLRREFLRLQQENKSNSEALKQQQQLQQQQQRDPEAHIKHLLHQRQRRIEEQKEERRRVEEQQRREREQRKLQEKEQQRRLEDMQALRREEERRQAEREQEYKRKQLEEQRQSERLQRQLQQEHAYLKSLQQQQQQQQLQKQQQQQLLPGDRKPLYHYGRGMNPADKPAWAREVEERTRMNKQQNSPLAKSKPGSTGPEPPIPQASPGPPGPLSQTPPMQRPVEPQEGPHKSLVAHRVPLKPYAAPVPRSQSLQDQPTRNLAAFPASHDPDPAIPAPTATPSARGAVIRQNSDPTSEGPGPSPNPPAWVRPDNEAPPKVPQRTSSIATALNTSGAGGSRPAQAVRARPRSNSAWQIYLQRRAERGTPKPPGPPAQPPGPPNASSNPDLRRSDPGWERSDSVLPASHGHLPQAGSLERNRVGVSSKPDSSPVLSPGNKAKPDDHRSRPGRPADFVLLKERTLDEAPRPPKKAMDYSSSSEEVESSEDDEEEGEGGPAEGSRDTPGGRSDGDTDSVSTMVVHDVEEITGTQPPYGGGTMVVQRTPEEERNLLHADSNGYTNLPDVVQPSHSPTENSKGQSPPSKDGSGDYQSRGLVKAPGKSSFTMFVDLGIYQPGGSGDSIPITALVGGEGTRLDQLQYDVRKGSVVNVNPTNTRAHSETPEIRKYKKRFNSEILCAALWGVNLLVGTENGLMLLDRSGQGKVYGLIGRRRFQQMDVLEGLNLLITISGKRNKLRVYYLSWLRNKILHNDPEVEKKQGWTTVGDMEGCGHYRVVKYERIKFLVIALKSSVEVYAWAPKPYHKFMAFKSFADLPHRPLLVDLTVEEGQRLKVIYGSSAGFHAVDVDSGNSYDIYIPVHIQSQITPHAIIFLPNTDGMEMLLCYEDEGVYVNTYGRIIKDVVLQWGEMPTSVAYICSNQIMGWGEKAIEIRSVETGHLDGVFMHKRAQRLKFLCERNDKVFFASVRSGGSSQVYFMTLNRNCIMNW

[12] = target: Serine/threonine-protein kinase 26 (Homo sapiens) (UniProt Q9P289); experiment: Binding affinity to wild-type human full length MST4 (M1 to P416 residues) expressed in mammalian expression system assessed as residual binding level at 1 uM by Kinomescan method relative to control; summary of the method: as §2
Sequence of Serine/threonine-protein kinase 26 (Homo sapiens) (Q9P289 2-416 limits assumed): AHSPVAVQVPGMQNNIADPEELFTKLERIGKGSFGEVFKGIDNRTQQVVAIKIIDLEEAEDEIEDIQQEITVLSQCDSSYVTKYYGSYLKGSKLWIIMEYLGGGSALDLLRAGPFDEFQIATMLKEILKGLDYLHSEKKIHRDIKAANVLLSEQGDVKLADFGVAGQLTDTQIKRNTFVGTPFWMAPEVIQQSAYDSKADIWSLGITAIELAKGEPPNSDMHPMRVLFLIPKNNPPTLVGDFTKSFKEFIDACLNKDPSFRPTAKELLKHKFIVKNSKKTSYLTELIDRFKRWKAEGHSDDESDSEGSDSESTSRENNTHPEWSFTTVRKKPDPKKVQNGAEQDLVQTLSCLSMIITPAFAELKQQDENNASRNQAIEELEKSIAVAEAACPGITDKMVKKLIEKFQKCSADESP

[13] = target: Cyclin-dependent kinase 16 (Homo sapiens) (UniProt Q00536); experiment: Binding affinity to wild-type human partial length PCTK1 (G160 to A474 residues) expressed in mammalian expression system assessed as residual binding level at 1 uM by Kinomescan method relative to control
Sequence of Cyclin-dependent kinase 16 (Homo sapiens) (Q00536 whole entry, the tested form may be a part): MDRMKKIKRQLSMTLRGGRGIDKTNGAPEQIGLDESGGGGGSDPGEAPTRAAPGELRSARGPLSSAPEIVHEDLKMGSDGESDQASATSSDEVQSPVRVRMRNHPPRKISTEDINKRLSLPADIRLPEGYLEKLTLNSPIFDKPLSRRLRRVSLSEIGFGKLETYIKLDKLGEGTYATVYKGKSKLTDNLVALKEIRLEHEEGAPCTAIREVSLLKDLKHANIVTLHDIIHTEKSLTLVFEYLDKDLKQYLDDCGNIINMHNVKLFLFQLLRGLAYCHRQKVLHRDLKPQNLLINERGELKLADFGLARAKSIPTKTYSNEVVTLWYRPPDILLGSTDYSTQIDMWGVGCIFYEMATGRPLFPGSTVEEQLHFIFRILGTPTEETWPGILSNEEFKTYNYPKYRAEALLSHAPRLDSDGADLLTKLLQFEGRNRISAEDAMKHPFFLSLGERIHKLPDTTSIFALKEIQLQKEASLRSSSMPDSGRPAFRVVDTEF

[14] = target: Phosphatidylinositol 5-phosphate 4-kinase type-2 beta (Homo sapiens) (UniProt P78356); experiment: Binding affinity to wild-type human full length PIP5K2B (M1 to T416 residues) expressed in bacterial expression system assessed as residual binding level at 1 uM by Kinomescan method relative to control; summary of the method: as §1
Sequence of Phosphatidylinositol 5-phosphate 4-kinase type-2 beta (Homo sapiens) (P78356 whole entry, the tested form may be a part): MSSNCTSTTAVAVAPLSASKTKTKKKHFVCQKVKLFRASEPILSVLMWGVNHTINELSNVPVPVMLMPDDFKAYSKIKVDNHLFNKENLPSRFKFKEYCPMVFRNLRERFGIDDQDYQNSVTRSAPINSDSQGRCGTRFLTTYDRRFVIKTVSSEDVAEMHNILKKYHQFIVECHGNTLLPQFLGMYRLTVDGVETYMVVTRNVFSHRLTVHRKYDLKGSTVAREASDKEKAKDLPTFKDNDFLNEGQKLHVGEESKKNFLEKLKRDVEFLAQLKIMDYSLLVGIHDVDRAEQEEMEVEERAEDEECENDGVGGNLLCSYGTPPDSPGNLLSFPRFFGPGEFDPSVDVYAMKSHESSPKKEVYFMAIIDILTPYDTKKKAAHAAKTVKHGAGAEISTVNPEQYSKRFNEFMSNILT

[15] = target: cAMP-dependent protein kinase catalytic subunit alpha (Homo sapiens) (UniProt P17612); experiment: Binding affinity to wild-type human partial length PKAC-alpha (G10 to F351 residues) expressed in bacterial expression system assessed as residual binding level at 1 uM by Kinomescan method relative to control
[16] = target: Receptor-interacting serine/threonine-protein kinase 2 (Homo sapiens) (UniProt O43353); experiment: Binding affinity to wild-type human partial length RIPK2 (M1 to K310 residues) expressed in bacterial expression system assessed as residual binding level at 1 uM by Kinomescan method relative to control
[17] = target: Serine/threonine-protein kinase 36 (Homo sapiens) (UniProt Q9NRP7); experiment: Binding affinity to wild-type human partial length STK36 (M1 to T271 residues) expressed in bacterial expression system assessed as residual binding level at 1 uM by Kinomescan method relative to control
[18] = target: Serine/threonine-protein kinase tousled-like 2 (Homo sapiens) (UniProt Q86UE8); experiment: Binding affinity to wild-type human partial length TLK2 (E424 to N749 residues) expressed in bacterial expression system assessed as residual binding level at 1 uM by Kinomescan method relative to control
[19] = target: Testis-specific serine/threonine-protein kinase 3 (Homo sapiens) (UniProt Q96PN8); experiment: Binding affinity to wild-type human full length TSSK3 (M1 to T268 residues) expressed in mammalian expression system assessed as residual binding level at 1 uM by Kinomescan method relative to control; summary of the method: as §2
Sequence of Testis-specific serine/threonine-protein kinase 3 (Homo sapiens) (Q96PN8 whole entry, the tested form may be a part): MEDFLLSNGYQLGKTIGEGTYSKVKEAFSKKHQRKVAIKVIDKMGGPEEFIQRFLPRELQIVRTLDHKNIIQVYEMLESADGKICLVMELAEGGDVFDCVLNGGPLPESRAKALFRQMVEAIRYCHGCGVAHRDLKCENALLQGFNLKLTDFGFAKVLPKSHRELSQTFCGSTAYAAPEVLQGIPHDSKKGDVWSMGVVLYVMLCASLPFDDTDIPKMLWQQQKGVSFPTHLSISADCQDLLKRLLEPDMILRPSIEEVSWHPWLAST

[20] = target: Serine/threonine-protein kinase 32B (Homo sapiens) (UniProt Q9NY57); experiment: Binding affinity to wild-type human full length YANK2 (M1 to S414 residues) expressed in bacterial expression system assessed as residual binding level at 1 uM by Kinomescan method relative to control; summary of the method: as §1
[21] = target: Tyrosine-protein kinase Yes (Homo sapiens) (UniProt P07947); experiment: Binding affinity to wild-type human partial length YES (T257 to L543 residues) expressed in bacterial expression system assessed as residual binding level at 1 uM by Kinomescan method relative to control
[22] = Oral bioavailability in Sprague-Dawley rat at 10 mg/kg; type: ADME, organism-based; conditions: in vivo
Summary of the method: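 Male Sprague-Dawley rats, 6–8 weeks old and fasted overnight, dosed IV at 1 mg/kg or PO at 10 mg/kg. Formulation was 5% DMSO/40% PEG400/55% saline (1 mg/mL). Jugular blood collected on heparin from 1 min to 8 h (IV) or 5 min to 24 h (PO). Plasma separated by centrifugation at 2–8 °C and stored at −80 °C.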

Sequence of Activin receptor type-1 (Homo sapiens) (Q04771 whole entry, the tested form may be a part): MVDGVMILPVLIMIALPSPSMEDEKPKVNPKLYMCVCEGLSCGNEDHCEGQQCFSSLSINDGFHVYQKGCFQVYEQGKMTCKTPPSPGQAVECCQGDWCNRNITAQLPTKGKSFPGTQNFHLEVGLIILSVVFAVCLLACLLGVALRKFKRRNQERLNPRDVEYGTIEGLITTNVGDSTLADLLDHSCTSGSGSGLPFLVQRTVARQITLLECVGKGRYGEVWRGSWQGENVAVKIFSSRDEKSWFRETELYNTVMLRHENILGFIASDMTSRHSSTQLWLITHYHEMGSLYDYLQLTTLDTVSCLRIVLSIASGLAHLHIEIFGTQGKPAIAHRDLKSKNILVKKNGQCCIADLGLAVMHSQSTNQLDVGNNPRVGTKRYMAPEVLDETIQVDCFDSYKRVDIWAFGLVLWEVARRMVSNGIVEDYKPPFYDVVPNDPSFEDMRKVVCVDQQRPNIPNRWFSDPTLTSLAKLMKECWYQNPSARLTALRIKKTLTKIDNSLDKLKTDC

Cc1ccc(NC(=O)c2ccc(CN(CCN(C)C)C(=O)c3cccnc3)cc2)cc1Nc1nccc(-c2cccnc2)n1
Activity [1]: 99%
Activity [2]: 94%
Activity [3]: 93%
Activity [4]: 84%
Activity [5]: 98%
Activity [6]: 96%
Activity [7]: 89%
Activity [8]: 100%
Activity [9]: 80%
Activity [10]: 100%
Activity [11]: 75%
Activity [12]: 99%
Activity [13]: 100%
Activity [14]: 83%
Activity [15]: 95%
Activity [16]: 93%
Activity [17]: 97%
Activity [18]: 95%
Activity [19]: 100%
Activity [20]: 82%
Activity [21]: 100%
bioavailability [22]: 1.96%
